Measurements: ChEMBL document CHEMBL2390931, “Synthesis and antifungal activity of some s-mercaptotriazolobenzothiazolyl amino acid derivatives” (2013)
In brackets after ≈: the same amount, converted by molar mass. Activity calls are given as the source filed them. The calls are words filed in the database; no cut-off is given here.

Columns and labels:
Format in all cases: functional
Aspergillus flavus [1] = assay: Antifungal activity against Aspergillus flavus by agar diffusion technique
How it was run: (§1)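 Clinical isolates (A. flavus mold; C. albicans yeast), spore suspension standardized at 10⁴ CFU/mL. DMSO stocks diluted to a concentration series. Approximate MIC by agar diffusion (well technique), taken as the concentration giving minimal inhibition around the well.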

Candida albicans [2] = assay: Antifungal activity against Candida albicans at 100 ppm; conditions: read-out: DIZ
How it was run: (§2)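 Agar well diffusion against clinical isolates (A. flavus mold; C. albicans yeast); standardized spore suspension 10⁴ CFU/mL. Compounds dissolved in DMSO as a parent stock, diluted to test levels (100, 300, 500, 1000 ppm).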

Candida albicans [3] = assay: Antifungal activity against Candida albicans by agar diffusion technique; how it was run: as §1
Aspergillus flavus [4] = assay: Antifungal activity against Aspergillus flavus at 300 ppm; how it was run: as §2
Aspergillus flavus [5] = assay: Antifungal activity against Aspergillus flavus at 500 ppm; how it was run: as §2
Candida albicans [6] = assay: Antifungal activity against Candida albicans up to 24 hrs
How it was run: (§3)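 MFC in tubes of standardized spore suspension (10⁴ CFU/mL) of clinical isolates, each dosed with compound at increasing concentrations starting from the MIC. Controls: solvent at its highest level, and fluconazole. CFU counted and viability checked at intervals over 0–24 h. MFC is the lowest concentration killing about 99% of viable CFU.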

Candida albicans [7] = assay: Antifungal activity against Candida albicans at 500 ppm; conditions: read-out: DIZ; how it was run: as §2
Candida albicans [8] = assay: Antifungal activity against Candida albicans at 1000 ppm; conditions: read-out: DIZ; how it was run: as §2
Candida albicans [9] = assay: Antifungal activity against Candida albicans at 300 ppm; conditions: read-out: DIZ; how it was run: as §2
Aspergillus flavus [10] = assay: Antifungal activity against Aspergillus flavus up to 24 hrs; how it was run: as §3
Aspergillus flavus [11] = assay: Antifungal activity against Aspergillus flavus at 100 ppm
How it was run: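 Clinical isolate of A. flavus (mold) tested by agar diffusion, well technique, using a standardized spore suspension of 10⁴ CFU/mL. Compounds were dissolved in dimethylsulphoxide and diluted from a parent stock.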

Aspergillus flavus [12] = assay: Antifungal activity against Aspergillus flavus at 1000 ppm; how it was run: as §2

SMILES	MIC (Aspergillus flavus [1])	zone of inhibition at 100 ppm (Candida albicans [2]) [mm]	MIC (Candida albicans [3]) [mg/L]	diameter of the inhibition zone (DIZ) (Aspergillus flavus [4])	diameter of the inhibition zone (DIZ) (Aspergillus flavus [5])	MFC (Candida albicans [6]) [mg/L]	zone of inhibition at 500 ppm (Candida albicans [7]) [mm]	zone of inhibition at 1000 ppm (Candida albicans [8]) [mm]	zone of inhibition at 300 ppm (Candida albicans [9]) [mm]	MFC (Aspergillus flavus [10])	diameter of the inhibition zone (DIZ) (Aspergillus flavus [11])	diameter of the inhibition zone (DIZ) (Aspergillus flavus [12])	MFC (Aspergillus flavus [1]) [mg/L]	zone of inhibition at 300 ppm (Aspergillus flavus [4]; read-out: DIZ) [mm]	zone of inhibition at 500 ppm (Aspergillus flavus [5]; read-out: DIZ) [mm]	zone of inhibition at 100 ppm (Aspergillus flavus [11]; read-out: DIZ) [mm]	zone of inhibition at 1000 ppm (Aspergillus flavus [12]; read-out: DIZ) [mm]
NNC(=O)CSc1nnc2sc3ccccc3n12	inactive	< 10	100 (≈ 358 µM)	inactive	inactive	500 (≈ 1790 µM)	10	> 16	< 10	inactive	inactive	inactive	–	–	–	–	–
OC(Cn1cncn1)(Cn1cncn1)c1ccc(F)cc1F [FLUCONAZOLE]	–	< 10	100 (≈ 327 µM)	–	–	300 (≈ 980 µM)	> 16	> 16	10	300 mg/L (≈ 980 µM)	–	–	100 (≈ 327 µM)	10	> 16	< 10	> 16
